Common to all, as to format: cell-based
Experiment [1] deals with T1, Neuronal acetylcholine receptor; alpha3/beta4 (Rattus norvegicus, UniProt P04757+P12392). Kind of experiment: Displacement of [3H]epibatadine from rat alpha3beta4 nAChR expressed in HEK293 cells after 2 hrs by betaplate counting analysis. An outline of the steps: (§1)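 Membranes from HEK293 cells stably expressing α3β4 or α4β2 nAChR, homogenised in 50 mM Tris pH 7.4 and washed by centrifugation. Incubated 2 h at room temperature with peptide and 0.31 nM [3H]epibatidine; filtered on PEI-soaked glass fibre, counted. Nonspecific binding with 0.1 μM unlabeled epibatidine. Ki by Cheng–Prusoff from IC50.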
On the technique in general: Loss of bound radioactivity is the signal in a displacement assay; it reports binding, not function.

Experiment [2] concerns the target Neuronal acetylcholine receptor; alpha3/beta4 (Rattus norvegicus) (UniProt P04757+P12392). Kind of experiment: Antagonist activity at rat alpha3beta4 nAChR expressed in HEK293 cells assessed as inhibition of epibatadine-induced effect at 10 uM after 30 mins by fluorescent membrane potential assay relative to mecamylamine. An outline of the steps: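 Rat α3β4 nAChR stably expressed in HEK293 cells; crude, SPE-desalted individual peptides tested at 10 μM in HBSS with membrane potential blue dye, 30 min at 37 °C. Fluorescence change read after epibatidine (0.1 μM). Percent inhibition set against 10 μM mecamylamine taken as 100%.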

Experiment [3] addresses T1, Neuronal acetylcholine receptor; alpha3/beta4. The experiment is described as follows: Antagonist activity at rat alpha3beta4 nAChR expressed in HEK293 cells assessed as inhibition of epibatadine-induced effect after 30 mins by fluorescent membrane potential assay. The method, boiled down:
(§2)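 Stably transfected HEK293 lines (KXα3β4R2, KXα3β2R2, KXα4β2R2; rat subunits) grown in DMEM/10% FBS with G-418, plated 24 h before assay. Cells washed with HBSS, peptide added, then membrane potential blue dye, 30 min at 37 °C. Fluorescence (ex 565/em 530 nm) read up to 60 s after epibatidine to 0.1 μM. IC50 from maximal responses across concentrations; n = 4.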

Experiment [4] addresses Neuronal acetylcholine receptor; alpha3/beta2 (Rattus norvegicus, UniProt P04757+P12390). The experiment is described as follows: Antagonist activity at rat alpha3beta2 nAChR expressed in HEK293 cells assessed as inhibition of epibatadine-induced effect after 30 mins by fluorescent membrane potential assay. An outline of the steps:
as §2

The target in experiment [5] is Neuronal acetylcholine receptor; alpha4/beta2 (Rattus norvegicus, UniProt P09483+P12390). Kind of experiment: Antagonist activity at rat alpha4beta2 nAChR expressed in HEK293 cells assessed as inhibition of epibatadine-induced effect after 30 mins by fluorescent membrane potential assay. The method, boiled down: as §2
Experiment [6] deals with Neuronal acetylcholine receptor; alpha4/beta2 (Rattus norvegicus) (UniProt P09483+P12390). Kind of experiment: Displacement of [3H]epibatadine from rat alpha4beta2 nAChR expressed in HEK293 cells up to 10 uM after 2 hrs by betaplate counting analysis. The method, boiled down: as §1
The target in experiment [7] is Neuronal acetylcholine receptor subunit alpha-7 (Homo sapiens) (UniProt P36544). Kind of experiment: Inhibition of alpha7 nAChR (unknown origin) expressed in Xenopus laevis oocytes assessed as inhibition of acetylcholine-evoked current at 10 uM by voltage clamp technique.
Experiment [8] deals with T2, Neuronal acetylcholine receptor; alpha3/beta4 (Homo sapiens, UniProt P30926+P32297). The experiment is described as follows: Inhibition of alpha3beta4 nAChR (unknown origin) expressed in Xenopus laevis oocytes assessed as inhibition of acetylcholine-evoked current by voltage clamp technique. The method, boiled down: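 Oocytes expressing α3 chimera/β4 nAChR, voltage-clamped at ~22 °C. Concentrations below 1 μM perfused, with 1 s ACh pulses every 1 min; 1 μM and above given as a 5 min static bath. Lowest concentration tested 10 nM. IC50 from a concentration–response curve with top and bottom fixed at 100 and 0; n = 3–5 oocytes per concentration.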

Experiment [9] addresses Neuronal acetylcholine receptor; alpha3/beta2 (Homo sapiens) (UniProt P17787+P32297). Kind of experiment: Inhibition of alpha3beta2 nAChR (unknown origin) expressed in Xenopus laevis oocytes assessed as inhibition of acetylcholine-evoked current up to 10 uM by voltage clamp technique.
Experiment [10] is filed under the species Homo sapiens. The experiment is described as follows: Selectivity for alpha3beta4 nAChR (unknown origin) expressed in Xenopus laevis oocytes over alpha3beta2 nAChR (unknown origin) expressed in Xenopus laevis oocytes.
For experiment [11], the target named is T2, Neuronal acetylcholine receptor; alpha3/beta4. The experiment is described as follows: Inhibition of alpha3beta4 nAChR (unknown origin) expressed in Xenopus laevis oocytes assessed as inhibition of acetylcholine-evoked current at 10 uM by voltage clamp technique.
Experiment [12] has the same target. Kind of experiment: Inhibition of human alpha3beta4 nAChR expressed in Xenopus laevis oocytes by two-electrode voltage clamp technique. (In two-electrode clamp one electrode senses voltage and the other passes current.)

SMILES strings stand for the structures. Activity calls are given as the source filed them. The rule behind the calls is not given here. Bridge positions count the residues as written; N and C are the ends. Square brackets hold non-standard residues; d marks the D form. Peptide text beside a SMILES is read from it. Nle = CCCC[C@H](N)C(=O)O; Nva = CCC[C@H](N)C(=O)O; Abu = CC[C@H](N)C(=O)O

Sequence of Neuronal acetylcholine receptor; alpha4/beta2 (P09483 whole entry): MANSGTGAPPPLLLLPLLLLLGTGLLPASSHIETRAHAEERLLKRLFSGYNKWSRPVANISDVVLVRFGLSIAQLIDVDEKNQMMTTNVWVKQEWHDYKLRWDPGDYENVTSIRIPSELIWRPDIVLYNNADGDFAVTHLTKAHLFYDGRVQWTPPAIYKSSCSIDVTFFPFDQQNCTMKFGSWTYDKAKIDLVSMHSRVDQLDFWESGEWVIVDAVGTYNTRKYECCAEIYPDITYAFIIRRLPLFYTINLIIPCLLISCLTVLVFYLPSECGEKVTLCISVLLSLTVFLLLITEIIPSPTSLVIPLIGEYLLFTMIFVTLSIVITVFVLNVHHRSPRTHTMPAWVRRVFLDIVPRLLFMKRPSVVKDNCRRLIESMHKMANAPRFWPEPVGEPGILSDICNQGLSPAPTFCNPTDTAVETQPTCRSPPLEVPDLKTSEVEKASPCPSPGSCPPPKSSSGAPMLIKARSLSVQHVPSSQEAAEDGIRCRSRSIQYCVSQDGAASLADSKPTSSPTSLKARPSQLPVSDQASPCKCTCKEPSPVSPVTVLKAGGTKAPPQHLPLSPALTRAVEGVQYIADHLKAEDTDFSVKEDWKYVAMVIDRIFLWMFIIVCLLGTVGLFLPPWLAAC
Sequence of Neuronal acetylcholine receptor; alpha4/beta2 (P12390 whole entry): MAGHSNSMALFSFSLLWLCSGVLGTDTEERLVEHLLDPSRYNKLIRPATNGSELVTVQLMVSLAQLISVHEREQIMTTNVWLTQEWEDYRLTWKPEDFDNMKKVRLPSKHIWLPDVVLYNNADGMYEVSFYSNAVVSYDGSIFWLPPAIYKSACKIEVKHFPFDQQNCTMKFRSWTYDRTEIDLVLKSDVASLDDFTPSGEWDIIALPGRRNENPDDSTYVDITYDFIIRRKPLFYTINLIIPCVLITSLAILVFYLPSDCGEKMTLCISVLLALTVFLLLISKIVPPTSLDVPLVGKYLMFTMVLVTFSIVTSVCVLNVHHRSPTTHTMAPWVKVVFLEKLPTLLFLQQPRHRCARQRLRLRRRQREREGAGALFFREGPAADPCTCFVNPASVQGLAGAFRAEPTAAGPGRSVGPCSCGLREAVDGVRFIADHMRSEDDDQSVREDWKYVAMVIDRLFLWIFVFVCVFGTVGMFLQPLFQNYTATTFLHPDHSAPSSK
Sequence of Neuronal acetylcholine receptor subunit alpha-7 (Homo sapiens) (P36544 whole entry, the tested form may be a part): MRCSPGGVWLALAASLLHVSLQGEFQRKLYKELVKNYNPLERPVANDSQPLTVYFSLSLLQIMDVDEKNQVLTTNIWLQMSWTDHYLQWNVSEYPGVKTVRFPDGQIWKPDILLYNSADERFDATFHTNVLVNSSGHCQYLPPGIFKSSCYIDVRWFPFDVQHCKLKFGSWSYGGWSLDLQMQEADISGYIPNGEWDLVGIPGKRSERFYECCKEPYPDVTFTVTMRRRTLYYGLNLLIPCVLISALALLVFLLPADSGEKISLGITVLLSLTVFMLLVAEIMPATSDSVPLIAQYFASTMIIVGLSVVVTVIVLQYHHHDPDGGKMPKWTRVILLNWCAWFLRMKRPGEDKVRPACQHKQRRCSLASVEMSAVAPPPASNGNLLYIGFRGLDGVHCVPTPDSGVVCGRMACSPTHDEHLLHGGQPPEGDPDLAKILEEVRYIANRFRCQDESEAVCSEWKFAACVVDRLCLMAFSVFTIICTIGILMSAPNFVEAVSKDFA
Sequence of Neuronal acetylcholine receptor; alpha3/beta2 (P04757 whole entry): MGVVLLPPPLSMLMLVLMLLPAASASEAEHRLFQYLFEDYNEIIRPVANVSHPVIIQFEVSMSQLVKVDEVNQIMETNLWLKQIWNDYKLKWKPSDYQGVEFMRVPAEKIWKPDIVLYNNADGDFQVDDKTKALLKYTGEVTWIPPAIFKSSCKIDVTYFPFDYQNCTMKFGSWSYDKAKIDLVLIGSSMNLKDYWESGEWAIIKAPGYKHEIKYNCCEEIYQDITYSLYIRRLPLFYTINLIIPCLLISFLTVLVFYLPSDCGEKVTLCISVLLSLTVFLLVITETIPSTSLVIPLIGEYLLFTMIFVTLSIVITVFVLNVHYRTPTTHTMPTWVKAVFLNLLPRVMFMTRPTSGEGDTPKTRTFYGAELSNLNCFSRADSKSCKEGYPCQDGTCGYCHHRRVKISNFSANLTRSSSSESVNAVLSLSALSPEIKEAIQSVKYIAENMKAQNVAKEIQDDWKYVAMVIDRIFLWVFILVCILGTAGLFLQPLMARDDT
Sequence of Neuronal acetylcholine receptor; alpha3/beta2 (P12390 whole entry): as the sequence (P12390 whole entry) above
T1 sequence (P04757 whole entry): as the sequence (P04757 whole entry) above
T1 sequence (P12392 whole entry): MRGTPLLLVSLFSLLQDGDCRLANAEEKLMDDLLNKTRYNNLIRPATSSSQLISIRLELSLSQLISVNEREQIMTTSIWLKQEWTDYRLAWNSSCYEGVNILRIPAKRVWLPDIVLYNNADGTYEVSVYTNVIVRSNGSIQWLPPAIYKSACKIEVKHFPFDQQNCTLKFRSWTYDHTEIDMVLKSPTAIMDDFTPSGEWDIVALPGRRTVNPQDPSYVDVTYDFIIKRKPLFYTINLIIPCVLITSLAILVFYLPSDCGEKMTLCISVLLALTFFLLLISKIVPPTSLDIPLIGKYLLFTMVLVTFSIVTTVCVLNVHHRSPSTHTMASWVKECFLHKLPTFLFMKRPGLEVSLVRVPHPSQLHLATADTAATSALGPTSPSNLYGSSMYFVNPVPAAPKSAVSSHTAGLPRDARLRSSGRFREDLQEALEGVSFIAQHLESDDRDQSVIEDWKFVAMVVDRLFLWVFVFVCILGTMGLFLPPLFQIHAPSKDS
T2 sequence (P30926 whole entry, the tested form may be a part): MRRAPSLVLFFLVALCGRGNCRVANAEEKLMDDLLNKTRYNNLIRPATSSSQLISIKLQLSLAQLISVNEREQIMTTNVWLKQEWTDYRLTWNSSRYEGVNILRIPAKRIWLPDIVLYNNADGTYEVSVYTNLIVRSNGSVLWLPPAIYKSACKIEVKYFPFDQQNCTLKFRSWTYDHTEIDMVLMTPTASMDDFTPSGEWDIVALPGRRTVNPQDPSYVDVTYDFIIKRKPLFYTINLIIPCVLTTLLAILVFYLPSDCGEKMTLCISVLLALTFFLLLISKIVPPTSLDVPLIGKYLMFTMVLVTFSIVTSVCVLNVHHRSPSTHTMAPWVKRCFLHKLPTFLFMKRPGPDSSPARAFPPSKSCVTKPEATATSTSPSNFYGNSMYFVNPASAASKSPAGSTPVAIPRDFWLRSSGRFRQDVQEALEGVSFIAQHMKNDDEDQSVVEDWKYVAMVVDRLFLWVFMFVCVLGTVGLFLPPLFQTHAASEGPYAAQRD
T2 sequence (P32297 whole entry, the tested form may be a part): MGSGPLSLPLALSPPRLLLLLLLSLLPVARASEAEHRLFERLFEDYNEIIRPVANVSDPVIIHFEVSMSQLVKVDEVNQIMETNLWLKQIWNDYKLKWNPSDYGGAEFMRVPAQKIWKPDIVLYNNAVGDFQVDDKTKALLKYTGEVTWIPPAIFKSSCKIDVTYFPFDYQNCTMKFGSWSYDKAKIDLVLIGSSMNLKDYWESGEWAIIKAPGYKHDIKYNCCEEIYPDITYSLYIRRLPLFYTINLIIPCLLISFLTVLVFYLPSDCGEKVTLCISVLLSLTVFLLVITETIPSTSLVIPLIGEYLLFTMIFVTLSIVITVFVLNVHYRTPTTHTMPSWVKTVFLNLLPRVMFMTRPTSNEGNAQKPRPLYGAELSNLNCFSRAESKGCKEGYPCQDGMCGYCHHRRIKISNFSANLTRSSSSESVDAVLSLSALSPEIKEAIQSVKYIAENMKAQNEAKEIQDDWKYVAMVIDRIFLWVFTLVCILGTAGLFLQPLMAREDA

With `CCC[C@@H]1NC(=O)[C@H](CC)NC(=O)[C@H](Cc2ccccc2)NC(=O)[C@@H]2CSSC[C@H](NC(=O)CN)C(=O)N[C@@H](CSSC[C@@H](C(=O)O)NC(=O)[C@H](Cc3ccc(O)cc3)NC1=O)C(=O)N[C@@H](CO)C(=O)N[C@@H](Cc1cnc[nH]1)C(=O)N1CCC[C@H]1C(=O)N[C@@H](CC)C(=O)N2` (H-GCCSHP[Abu]CF[Abu][Nva]YC-OH; disulfide 2-8, 3-13), the affinity in [1] corresponds to a Ki of 270 nM. The values for the inhibition in [2], in experiment [8] and in experiment [11] were 109%, “Dose-dependent effect” and 75%, respectively. Further, the IC50 – broadly, the concentration at which inhibition is half-maximal – is 183 nM in [3], over 10000 nM in experiment [4] and over 10000 nM in [5]. In addition, the result in [6] was inactive. The inhibition entry in [7] and in experiment [9] was “inactive” throughout. The Selectivity ratio in experiment [10] was over 1000.
For `CCC[C@@H]1NC(=O)[C@H](CC)NC(=O)[C@H](Cc2ccccc2)NC(=O)[C@@H]2CSSC[C@H](NC(=O)CN)C(=O)N[C@@H](CSSC[C@@H](C(=O)O)NC(=O)[C@H](Cc3ccc(O)cc3)NC1=O)C(=O)N[C@@H](CO)C(=O)N[C@@H](Cc1cnc[nH]1)C(=O)N1CCC[C@H]1C(=O)N1CCC[C@H]1C(=O)N2` (H-GCCSHPPCF[Abu][Nva]YC-OH; disulfide 2-8, 3-13), the affinity in experiment [1], expressed as Ki, was 794 nM. Also, the inhibition (in general, the relative decrease from the control value, in per cent) in experiment [2] is 92.6%; in [7], 49.8%. Moreover, the half-maximal inhibitory concentration (IC50) in experiment [3] is 298 nM; in experiment [4], over 10000 nM; in [5], over 10000 nM. For the same compound, in [6], the outcome was inactive.
Consider `CCCC[C@@H]1NC(=O)[C@H](CO)NC(=O)[C@@H]2CSSC[C@@H](C(=O)O)NC(=O)[C@H](Cc3ccc(O)cc3)NC(=O)[C@H](CCC)NC(=O)[C@H](CC)NC(=O)[C@H](Cc3ccccc3)NC(=O)[C@H](CSSC[C@H](NC(=O)CN)C(=O)N2)NC(=O)[C@H](CC)NC(=O)[C@@H]2CCCN2C1=O` (H-GCCS[Nle]P[Abu]CF[Abu][Nva]YC-OH; disulfide 2-8, 3-13), for which, in experiment [1], the Ki (as a rule, the equilibrium dissociation constant of an inhibitor or competing ligand from its target) was 980 nM. Further, in [2], the inhibition stood at 104%. Further, the IC50 in experiment [3] was 320 nM; in experiment [4], over 10000 nM; in experiment [5] it was over 10000 nM. Further, the result in experiment [6] was inactive. Also, the inhibition result in [7] was “inactive”.
Compound `CC[C@H](C)[C@@H]1NC(=O)[C@H](Cc2cnc[nH]2)NC(=O)[C@H](CCC(N)=O)NC(=O)[C@H](CC(N)=O)NC(=O)[C@H](CC(N)=O)NC(=O)CNC(=O)[C@H](C)NC(=O)[C@@H]2CSSC[C@H](NC(=O)CN)C(=O)N[C@@H](CSSC[C@@H](C(=O)O)NC1=O)C(=O)N[C@@H](CO)C(=O)N[C@@H](Cc1cnc[nH]1)C(=O)N1CCC[C@H]1C(=O)N[C@@H](C)C(=O)N2` showed an IC50 in experiment [12] of 755 nM.
Compound `CCCC[C@@H]1NC(=O)[C@H](CO)NC(=O)[C@@H]2CSSC[C@@H](C(=O)O)NC(=O)[C@H](Cc3ccc(O)cc3)NC(=O)[C@H](CCC)NC(=O)[C@H](CC)NC(=O)[C@H](Cc3ccccc3)NC(=O)[C@H](CSSC[C@H](NC(=O)CN)C(=O)N2)NC(=O)[C@@H]2CCCN2C(=O)[C@@H]2CCCN2C1=O` (H-GCCS[Nle]PPCF[Abu][Nva]YC-OH; disulfide 2-8, 3-13) showed a Ki in [1] of 1110 nM. In addition, the inhibition in [2] worked out at 96.4%. Moreover, the half-inhibitory concentration (IC50) in [3] was 345 nM; in experiment [4], over 10000 nM; in [5], over 10000 nM. Further, the outcome in experiment [6] was inactive. For the same compound, the inhibition entry in experiment [7] was “inactive”.
